Assay outcomes: PubChem BioAssay, The Scripps Research Institute Molecular Screening Center
SIAE primary = human SIAE inhibition, primary screen | Q9HAT2 | SIAE FP-Rh probe binding, fluorescence polarization | inhibition, % at 9.66 µM | 0.69% of 370,000 active | AID 1053197;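 active = inhibition above a cutoff: mean of compounds within the control limits plus 3 SD of those, cut at about 17% in these data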;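 also: 0% = plate median of compound wells and 100% = probe without SIAE protein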
Target sequence (Q9HAT2 whole entry, looked up): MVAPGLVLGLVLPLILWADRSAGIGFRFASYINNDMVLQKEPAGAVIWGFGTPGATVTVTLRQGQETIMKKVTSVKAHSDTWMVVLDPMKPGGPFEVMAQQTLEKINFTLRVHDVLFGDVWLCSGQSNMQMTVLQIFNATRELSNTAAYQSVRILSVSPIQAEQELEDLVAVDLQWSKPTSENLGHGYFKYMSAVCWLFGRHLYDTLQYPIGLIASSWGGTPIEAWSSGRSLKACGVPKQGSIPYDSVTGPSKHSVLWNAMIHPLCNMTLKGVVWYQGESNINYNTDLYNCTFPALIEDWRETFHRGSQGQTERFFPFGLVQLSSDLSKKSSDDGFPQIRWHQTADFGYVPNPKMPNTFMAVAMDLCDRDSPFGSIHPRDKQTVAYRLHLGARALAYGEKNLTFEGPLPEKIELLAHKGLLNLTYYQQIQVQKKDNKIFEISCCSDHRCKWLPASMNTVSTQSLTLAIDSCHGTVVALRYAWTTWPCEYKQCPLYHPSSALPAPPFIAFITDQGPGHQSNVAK
PAD4 inh = inhibitors of human PAD4 | AID 485272 | inhibition, % at 6.36 µM | 0.41% of 330,000 active | recombinant PAD4, RCA probe fluorescence polarization;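 active = percent inhibition above a cutoff equal to the mean of all tested compounds plus 3 SD, cut at about 15% in these data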;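 also: 0% = PAD4 with RCA probe and DMSO and 100% = probe without PAD4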
RBBP9 inh = human RBBP9 hydrolase inhibition; recombinant RBBP9, FP-Rh probe fluorescence polarization; inhibition, % at 7.94 µM; 0.2% of 220,000 active; O75884; AID 1515;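 active = inhibition above the campaign mean of all tested compounds plus 3 SD, cut at about 14% in these data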;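 also: plate controls were DMSO wells with RBBP9 for no effect and wells lacking RBBP9 protein for full effect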
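Material: RBBP9 protein. Amount: RBBP9 at 2.5 µM in dispensed solution, before mixing. Schedule: 30 min then 45 min, 25 °C. Medium: Tris buffer pH 8.0, NaCl, Pluronic. Measured by: fluorescence polarization. Measure: percent inhibition from mP, scaled between DMSO and no-protein wells. Replication: one well per compound.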
GSTO1 counter = blocks human GSTO1 in RBBP9 counter-screen; P78417; recombinant GSTO1, activity-based probe fluorescence polarization; inhibition, % at 5.96 µM; 1.1% of 300,000 active;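 active = inhibition above the campaign mean inhibition plus 3 SD, cut at about 35% in these data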;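 also: 0% = GSTO1-1 with DMSO and 100% = wells lacking GSTO1-1 enzyme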
PRMT1 FP inh = inhibitors of human PRMT1 | 1.3% of 370,000 active | inhibition, % at 2.79 µM | recombinant PRMT1, activity-based probe fluorescence polarization;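 active = inhibition above about 21% made by adding two undisclosed values, limit read from the data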
PRMT1 confirm = PRMT1 (human) inhibition, FP confirmation; shares compounds with PRMT1 FP inh; recombinant His-PRMT1, activity-based probe fluorescence polarization; inhibition, % at 2.79 µM; 42% of 3,300 active; AID 687036;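 active = mean inhibition across replicates above the hit cutoff derived for the earlier primary screen, cut at about 22% in these data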
An asterisk follows results filed as active; . = not tested or not shown. Compounds with a hit are over-represented: about 2.7% of the library has one in this group of screens.

SMILES | SIAE primary | PAD4 inh | RBBP9 inh | GSTO1 counter | PRMT1 FP inh | PRMT1 confirm
Cc1ccccc1C(=O)N1CCC(C(=O)O)CC1 | -2 | 6 | -3 | -5 | 1 | .
COc1cc(NC(=O)c2cc3nc(C4CC4)cc(C(F)(F)F)n3n2)c(OC)cc1Cl | -3 | 0 | 4 | -6 | -2 | .
c1ccc(-c2csc(Nc3ccc4c(c3)OCO4)n2)cc1 | 10 | . | . | . | 2 | .
Cc1sc2ccccc2[n+]1CCC(C)S(=O)(=O)[O-] (stereo not drawn) | -2 | 9 | -4 | 2 | 36* | 34*
CC(=O)N(Cc1c(C)nn(-c2ccccc2)c1Cl)c1ccc(Cl)cc1 | 8 | 4 | -4 | 6 | 0 | .
O=C(c1cn(-c2ccccc2)nc1-c1ccc(F)cc1)N1CCOCC1 | 3 | -4 | -8 | 0 | 1 | .
OCCn1c(-c2ccc3c(c2)OCO3)csc1=Nc1ccccc1 | 8 | 5 | 2 | 4 | 32* | 1
Cc1cccc(CSc2nnc(-c3ccco3)o2)c1 | 5 | -4 | -5 | 12 | -3 | .
C[C@H](CO)N1C[C@H](C)[C@H](CN(C)S(=O)(=O)c2cccc(F)c2)OCc2ccccc2-c2c(n(C)c3ccccc23)C1=O | 6 | . | . | . | 34* | -1
Cn1c(O)c(C2=c3ccccc3=NC2=O)[nH]c1=S | -2 | -5 | -1 | 0 | -1 | .
Clc1ccc(-c2nnc3sc(-c4ccccn4)nn23)cc1 | . | . | -8 | . | . | .
CCC(=O)N(C)/C=C1\Sc2ccccc2C1=O | -14 | -1 | -8 | -12 | 56* | 45*
CCN=C1S/C(=C\c2ccc(O)c(OCC)c2)C(=O)N1CC | -2 | -2 | -3 | 3 | -1 | .
CCCCCc1c(O)c2ccccc2[nH]c1=O | 5 | -7 | -6 | -1 | -1 | .
Cc1ccc(-c2nc3cnccn3c2Nc2c(C)cccc2C)o1 | 1 | 0 | -7 | 6 | 79* | 11
CCOC(=S)SCC(=O)Nc1nc(C)c(C)s1 | 3 | 9 | -5 | 12 | 50* | 39*
NNc1nc2sc3c(c2c(=O)[nH]1)CCc1ccccc1-3 | 13 | -5 | -9 | 2 | 61* | 5
NS(=O)(=O)c1ccc(-c2ccc(/C=C3\NC(=S)NC3=O)o2)cc1 | 9 | -5 | . | 16 | 53* | 27*
S=c1[nH]nc(-c2cc(-c3ccccc3)n[nH]2)n1N=Cc1c[nH]c2ccccc12 | 4 | . | . | . | 32* | 24*
COC(=O)c1ccc(CSc2n[nH]c(=S)s2)o1 | 0 | 1 | -7 | -4 | 27* | -1
Cn1cc(/C=C(\NC(=O)c2ccccc2Cl)C(=O)N2CCOCC2)c2ccccc21 | 2 | -2 | . | 1 | 2 | .
O=C(CCCN1C(=O)/C(=C/c2ccc(F)cc2)SC1=S)Nc1ccc(C(=O)O)cc1 | -5 | . | . | . | -2 | .
Cc1ccc(NC(=S)NCC23C=CC(O2)C2C(=O)N(c4ccc(C)cc4)C(=O)C23)cc1 (stereo not drawn) | -5 | -5 | -9 | 1 | 91* | 50*
O=C1CC(SC(=S)C2CCCC2=O)C(=O)N1 (stereo not drawn) | -2 | . | . | . | 64* | 82*
O=Cc1cccc(Oc2ccc([N+](=O)[O-])cc2[N+](=O)[O-])c1 | -5 | 0 | -2 | 5 | 0 | .
SMILES | SIAE primary | PAD4 inh | RBBP9 inh | GSTO1 counter | PRMT1 FP inh | PRMT1 confirm
COc1ccc(S(=O)NC2CCCCC2)c(OC)c1C (stereo not drawn) | 3 | 2 | -6 | 7 | -1 | .
Cc1cc(=O)[nH]c2c1c(C)nn2C1CCCC1 | 2 | -4 | -3 | 6 | -1 | .
C=C(C)COc1ccc(-c2n[nH]c(C)c2Oc2ccccc2OC)c(O)c1 | -3 | 1 | -17 | -5 | 1 | .
Nc1nc(-c2cc(O)ccc2[N+](=O)[O-])cc(-c2ccccc2)c1[N+](=O)[O-] | 16 | . | . | . | 27* | 18
C=CCn1c(SCC(=O)NCC2CCCO2)nc2scc(-c3ccco3)c2c1=O (stereo not drawn) | 3 | -1 | -4 | 5 | 26* | 5
Cc1cccc(C2NC(=O)c3c(sc(C)c3C)N2)c1O (stereo not drawn) | 5 | 3 | 6 | 1 | 53* | 2
O=C(/C=C/c1ccc([N+](=O)[O-])s1)N1CCCC1 | 4 | -4 | -8 | 22 | 2 | .
CCOC(=O)c1sc(NNC(=O)c2ccc(F)cc2)nc1C | -5 | 1 | 6 | -6 | 42* | 2
O=C(O)c1cc(N2C(=O)C=CC2=O)cc(N2C(=O)C=CC2=O)c1 | 4 | . | . | . | 75* | 97*
COC(=O)c1cc(NC(=O)c2ccccc2)c(=O)oc1C | -4 | 1 | -8 | 1 | 5 | .
Cc1c(Cl)c(C(F)F)nn1CC(=O)NC1C(=O)N2C(C(=O)O)=C(CSc3nnnn3C)CSC12 (stereo not drawn) | -1 | . | -4 | . | 35* | 20
CC(C)c1ccc(/C=N/n2c(-c3ccccc3)n[nH]c2=S)cc1 | 4 | -1 | . | 3 | 51* | 21*
c1ccc([C@H]2CN3C(=N2)Sc2ccccc23)cc1 | -7 | 14 | . | . | 29* | 20
O=C(NC(=S)Nc1cccc(S(=O)(=O)NC2=NCCC2)c1)c1cc(-c2ccco2)nc2ccccc12 | 0 | -5 | 0 | 7 | 32* | 13
CC1=C(C(=O)NCc2ccc(Cl)cc2)C2(CCC(C)CC2)OC1=O (stereo not drawn) | 13 | -2 | 0 | 7 | 2 | .
COc1ccc(NC(=O)CSc2nc3c(cc2C#N)CN(C)CC3)cc1 | 2 | 1 | . | -8 | 9 | .
COc1ccc(CNC(=O)CS(=O)Cc2nc(-c3ccc(OC)c(OC)c3)oc2C)cc1 (stereo not drawn) | 10 | 3 | . | 2 | -1 | .
CCCCCOc1ccc(/C=c2\sc3nc(=O)c(-c4ccccc4)nn3c2=O)cc1OC | 1 | -7 | -1 | 0 | 3 | .
COc1ccccc1CN(Cc1cc2cc3c(cc2[nH]c1=O)OCCO3)Cc1nnnn1Cc1ccco1 | 5 | -6 | 1 | 14 | 36* | 2
O=C(NCc1ccccc1)[C@@H]1CCCN1C(=O)[C@H]1CCCN1C(=O)c1ccc(F)c(F)c1 | 9 | . | . | . | -2 | .
CC1CC(C)CN(CCCNC(=O)c2ccc(CS(=O)(=O)Cc3cccc(Cl)c3)o2)C1 (stereo not drawn) | 1 | -4 | . | 3 | 4 | .
COc1ccc(Cc2ccccc2C(=O)O)cc1 | 0 | . | . | . | -1 | .
Cc1sc2nc(CSCC(=O)NC3(C#N)CCCCC3)[nH]c(=O)c2c1C | 3 | -5 | . | . | 25* | 5
O=C(Nc1nnc(S(=O)(=O)N2CCCCCC2)s1)c1ccc(Cl)cc1 | -1 | 3 | . | -12 | -4 | .
CCOC(=O)c1sc2nc(N3CCOCC3)c3c(c2c1N)CCCC3 | -2 | 4 | 1 | 1 | 3 | .
